These results are taken from ChEMBL document CHEMBL4402611, “Phenyl(thio)phosphon(amid)ate Benzenesulfonamides as Potent and Selective Inhibitors of Human Carbonic Anhydrases II and VII Counteract Allodynia in a Mouse Model of Oxaliplatin-Induced Neuropathy” (J Med Chem, 2020).

Active and inactive are the calls of the source.

For series [1], the target named is Carbonic anhydrase 5B, mitochondrial (Homo sapiens, UniProt Q9Y2D0). Briefly: Inhibition of human recombinant carbonic anhydrase 5B preincubated with enzyme for 1 hr prior to testing by phenol red-based stopped-flow CO2 hydration assay.
Sequence of Carbonic anhydrase 5B, mitochondrial (Q9Y2D0 whole entry): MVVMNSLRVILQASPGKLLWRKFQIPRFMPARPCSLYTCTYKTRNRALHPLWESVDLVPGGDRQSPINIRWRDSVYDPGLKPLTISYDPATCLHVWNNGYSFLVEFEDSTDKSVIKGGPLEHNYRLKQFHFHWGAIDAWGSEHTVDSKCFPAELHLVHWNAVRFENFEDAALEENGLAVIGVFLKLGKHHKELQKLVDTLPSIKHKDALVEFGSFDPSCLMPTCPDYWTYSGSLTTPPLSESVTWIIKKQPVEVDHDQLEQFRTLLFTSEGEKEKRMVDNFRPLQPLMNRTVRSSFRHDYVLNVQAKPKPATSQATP
Series [2] addresses Carbonic anhydrase 1 (Homo sapiens, UniProt P00915). Kind of series: Inhibition of human recombinant carbonic anhydrase 1 preincubated with enzyme for 1 hr prior to testing by phenol red-based stopped-flow CO2 hydration assay.
Series [3] concerns the target Carbonic anhydrase 12 (Homo sapiens, UniProt O43570). Briefly: Inhibition of human recombinant carbonic anhydrase 12 preincubated with enzyme for 1 hr prior to testing by phenol red-based stopped-flow CO2 hydration assay.
Series [4] deals with Carbonic anhydrase 2 (Homo sapiens, UniProt P00918). Briefly: Inhibition of human recombinant carbonic anhydrase 2 preincubated with enzyme for 1 hr prior to testing by phenol red-based stopped-flow CO2 hydration assay.
Series [5] addresses Carbonic anhydrase 7 (Homo sapiens, UniProt P43166). Briefly: Inhibition of human recombinant carbonic anhydrase 7 preincubated with enzyme for 1 hr prior to testing by phenol red-based stopped-flow CO2 hydration assay.
In series [6] the target is Carbonic anhydrase 5A, mitochondrial (Homo sapiens, UniProt P35218). Kind of series: Inhibition of human recombinant carbonic anhydrase 5A preincubated with enzyme for 1 hr prior to testing by phenol red-based stopped-flow CO2 hydration assay.
Sequence of Carbonic anhydrase 5A, mitochondrial (P35218 whole entry): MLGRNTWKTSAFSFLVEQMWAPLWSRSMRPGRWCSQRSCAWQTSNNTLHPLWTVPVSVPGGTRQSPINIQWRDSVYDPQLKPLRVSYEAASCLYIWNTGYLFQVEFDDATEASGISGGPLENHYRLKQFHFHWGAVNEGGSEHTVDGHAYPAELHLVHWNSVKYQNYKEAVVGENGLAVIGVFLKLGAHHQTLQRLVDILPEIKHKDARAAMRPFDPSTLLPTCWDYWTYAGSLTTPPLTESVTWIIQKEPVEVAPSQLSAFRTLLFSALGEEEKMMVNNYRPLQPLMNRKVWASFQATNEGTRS
In series [7] the target is Carbonic anhydrase 9 (Homo sapiens, UniProt Q16790). Briefly: Inhibition of human recombinant carbonic anhydrase 9 preincubated with enzyme for 1 hr prior to testing by phenol red-based stopped-flow CO2 hydration assay. Format: single protein.
For series [8], the target named is Carbonic anhydrase 4 (Homo sapiens, UniProt P22748). Briefly: Inhibition of human recombinant carbonic anhydrase 4 preincubated with enzyme for 1 hr prior to testing by phenol red-based stopped-flow CO2 hydration assay.
Sequence of Carbonic anhydrase 4 (P22748 whole entry): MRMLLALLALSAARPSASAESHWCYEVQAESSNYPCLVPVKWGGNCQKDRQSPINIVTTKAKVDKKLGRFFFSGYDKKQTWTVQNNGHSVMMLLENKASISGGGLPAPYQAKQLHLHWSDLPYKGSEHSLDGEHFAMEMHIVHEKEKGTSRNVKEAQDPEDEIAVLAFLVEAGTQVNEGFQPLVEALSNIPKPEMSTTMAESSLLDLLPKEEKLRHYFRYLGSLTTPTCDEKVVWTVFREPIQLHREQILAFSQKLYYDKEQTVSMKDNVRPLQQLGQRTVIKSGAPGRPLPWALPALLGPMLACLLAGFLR
The test system of series [9] is Mus musculus. Kind of series: Antinociceptive activity in CD-1 albino mouse model of oxaliplatin-induced neuropathic pain assessed as decrease in pain-related behaviour measured as licking latency at 50 mg/kg, po treated on day 15 post oxaliplatin treatment and measured after 15 to 45 mins post dose by cold plate test. The series is classed as functional, organism-based. Put shortly: (§1)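 Male CD-1 mice (22–25 g) given oxaliplatin 2.4 mg kg–1 i.p. in 5% glucose on days 1–2, 5–9 and 12–14 (10 injections). On day 15, compounds were suspended in 1% CMC and given once orally. Cold plate held at 4 °C; latency to first hind-paw licking recorded, 30 s cutoff. Readings taken before dosing and at 15, 30, 45 and 60 min after. 12 mice per group over two sets, observers blinded.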

The nature of series [10]: Stability of compound in PBS buffer measured up to 120 mins by LC-MS/MS analysis. Format: physicochemical. Conditions: 2 h. Put shortly:
(§2)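 Analyte (1 μM final) incubated at 37 °C in PBS, 10 mM HCl (pH 2) or human plasma. Sampling at 0, 30, 60 and 120 min, each in triplicate. Samples were quenched with acetonitrile containing verapamil internal standard, centrifuged and diluted. Read-out was LC–MS/MS with positive ESI and MRM on a PFP column.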

A short description of series [11]: Stability of compound in human plasma measured up to 120 mins by LC-MS/MS analysis. The series is classed as ADME, cell-free. Particulars: 2 h. Put shortly: as §2
Series [12] in a line: Stability of compound in aqueous HCl solution at pH 2 measured up to 120 mins by LC-MS/MS analysis. The series is classed as physicochemical. Conditions: buffer, pH 2, 2 h. Put shortly:
as §2

The subject of series [13] is Mus musculus. Kind of series: Antinociceptive activity in orally dosed CD-1 albino mouse model of oxaliplatin-induced neuropathic pain assessed as decrease in pain-related behaviour measured as licking latency treated on day 15 post oxaliplatin treatment and measured upto 45 mins post dose by cold plate test. The series is classed as functional, organism-based. Summed up:
as §1

Series [14] deals with Mus musculus. Kind of series: Antinociceptive activity in CD-1 albino mouse model of oxaliplatin-induced neuropathic pain assessed as decrease in pain-related behaviour measured as licking latency at 10 to 100 mg/kg, po treated on day 15 post oxaliplatin treatment and measured after 15 to 30 mins post dose by cold plate test. Format: functional, organism-based. Summed up: as §1

Series [15] in a line: Solubility of compound in water. Format: physicochemical. Conditions: buffer.

Sequence of Carbonic anhydrase 7 (P43166 whole entry): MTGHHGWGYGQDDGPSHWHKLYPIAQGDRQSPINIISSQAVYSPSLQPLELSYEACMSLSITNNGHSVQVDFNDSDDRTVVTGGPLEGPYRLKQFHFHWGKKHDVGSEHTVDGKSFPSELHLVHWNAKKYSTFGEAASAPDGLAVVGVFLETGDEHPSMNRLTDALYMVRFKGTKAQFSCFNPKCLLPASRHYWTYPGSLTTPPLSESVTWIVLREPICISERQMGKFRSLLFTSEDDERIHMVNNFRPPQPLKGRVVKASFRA
Sequence of Carbonic anhydrase 12 (O43570 whole entry): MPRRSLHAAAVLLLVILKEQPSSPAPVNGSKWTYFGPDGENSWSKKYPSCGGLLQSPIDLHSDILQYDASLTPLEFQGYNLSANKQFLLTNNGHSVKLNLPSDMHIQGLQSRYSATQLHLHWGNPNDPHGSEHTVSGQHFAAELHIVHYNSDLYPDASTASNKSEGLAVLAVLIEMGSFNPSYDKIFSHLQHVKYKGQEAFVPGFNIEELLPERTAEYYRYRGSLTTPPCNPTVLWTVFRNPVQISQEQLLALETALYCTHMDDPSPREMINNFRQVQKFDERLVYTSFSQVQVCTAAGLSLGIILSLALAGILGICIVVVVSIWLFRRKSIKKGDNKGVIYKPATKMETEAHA
Sequence of Carbonic anhydrase 1 (P00915 whole entry): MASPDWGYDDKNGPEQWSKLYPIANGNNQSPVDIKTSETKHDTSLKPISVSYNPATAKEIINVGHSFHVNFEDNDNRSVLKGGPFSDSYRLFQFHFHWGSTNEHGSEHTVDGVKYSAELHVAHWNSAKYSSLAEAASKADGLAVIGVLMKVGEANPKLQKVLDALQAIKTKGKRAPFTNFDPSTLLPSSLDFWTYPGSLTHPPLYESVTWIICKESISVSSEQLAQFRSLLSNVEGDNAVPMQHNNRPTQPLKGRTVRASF

In general, Ki refers to the equilibrium dissociation constant of an inhibitor or competing ligand from its target. With `CCN(CC)P(=O)(Oc1ccc(S(N)(=O)=O)cc1)c1ccccc1` (racemic), the Ki was 49.1 nM in series [1]; 521 nM in series [2]; 46.8 nM in [3]; 17.5 nM in [4]; 13.5 nM in [5]; 107 nM in series [6]. Further, the values for the Ki in series [7] and in series [8] were 19.5 nM and 371 nM, respectively.
As for `NS(=O)(=O)c1ccc(OP(=O)(O)c2ccccc2)cc1`, the Ki in series [1] came out at 52.8 nM; in series [2], 197 nM; in series [3], 30.8 nM; in series [4], 37.9 nM; in [5], 16.1 nM; in series [6] it was 76.3 nM. In addition, the Ki in series [7] was found to be 26.1 nM; in [8] it was 220 nM.
For the compound `C#CCO[P@@](=O)(Oc1ccc(S(N)(=O)=O)cc1)c1ccccc1`, the result in series [9] was inactive. Also, the Ki in [1] worked out at 66.1 nM; in series [2], 365 nM; in series [3] it was 49.2 nM; in series [4] it was 56.4 nM; in series [5] it was 71.3 nM; in series [6], 66.5 nM. Besides, the Ki in series [8] was 1980 nM.
`NS(=O)(=O)c1ccc(OP(=O)(SCc2ccccc2)c2ccccc2)cc1` (racemic): the Ki is 58.4 nM in [1]; 3260 nM in series [2]; 21.3 nM in series [3]; 64.8 nM in [4]; 75.5 nM in series [5]; 151 nM in series [6]. Further, the Ki in [7] turned out to be 25 nM; in series [8] it was 4460 nM.
In the case of `COCCOP(=O)(Oc1ccc(S(N)(=O)=O)cc1)c1ccccc1` (racemic), the Ki stood at 67.2 nM in series [1]; 780 nM in [2]; 35.7 nM in [3]; 28.5 nM in series [4]; 25 nM in series [5]; 59.3 nM in series [6]. In addition, the Ki in [7] was 12.1 nM; in [8] it was 1640 nM.
As to `CC(C)OP(=O)(Oc1ccc(S(N)(=O)=O)cc1)c1ccccc1` (racemic), the Ki in series [1] worked out at 19.8 nM; in series [2], 308 nM; in [3], 42 nM; in series [4], 12.8 nM; in series [5], 6.2 nM; in [6], 101 nM. Also, the Ki in series [7] turned out to be 17.5 nM; in [8], 1200 nM. The Stability result in [10], in [11] and in series [12] was “Stable” in each case. Also, the Activity result in series [13] is “Dose-dependent effect”.
As to `NS(=O)(=O)c1ccc(OP(=O)(Nc2ccccc2)c2ccccc2)cc1` (racemic), the Ki in series [1] is 24 nM; in series [2], 818 nM; in [3], 20.9 nM; in series [4], 2.4 nM; in series [5], 5.5 nM; in series [6], 185 nM. In addition, the figures for the inhibition constant (Ki) in series [7] and in series [8] were 19.6 nM and 860 nM, respectively. Besides, the Stability result in series [10], in [11] and in series [12] was “Stable” in each case. In addition, the outcome in series [14] was Active.
Consider `NS(=O)(=O)c1ccc(OP(=O)(Sc2ccccc2)c2ccccc2)cc1` (racemic), for which the Ki in [1] was found to be 28.7 nM; in series [2] it was 1630 nM; in series [3], 39.2 nM; in [4] it was 34.9 nM; in series [5], 15.7 nM; in [6], 382 nM. Besides, the Ki is 6.6 nM in [7] and 2630 nM in series [8].
Turning to `CCCNP(=O)(Oc1ccc(S(N)(=O)=O)cc1)c1ccccc1` (racemic), the Ki stood at 33.7 nM in [1]; 759 nM in series [2]; 17.3 nM in series [3]; 26.2 nM in [4]; 20.8 nM in [5]; 85.2 nM in [6]. Further, the Ki amounted to 3.2 nM in [7] and 1520 nM in [8].
Regarding `CN1CCN(P(=O)(Oc2ccc(S(N)(=O)=O)cc2)c2ccccc2)CC1` (racemic), the Ki in series [1] stood at 47.3 nM; in series [2], 391 nM; in series [3], 25.3 nM; in [4], 9.1 nM; in [5], 17 nM; in [6], 164 nM. For the same compound, the Ki in series [7] amounted to 61.9 nM; in series [8], 76.9 nM. Besides, the solubility result in series [15] is given as “Soluble”. For the same compound, the Stability result in series [10], in series [11] and in series [12] was “Stable” throughout. Further, in series [14], the outcome was Active.
As for `NS(=O)(=O)c1ccc(OP(=O)(NCc2ccccc2)c2ccccc2)cc1` (racemic), the inhibition constant (Ki) in series [1] worked out at 68.7 nM; in series [2], 1710 nM; in series [3] it was 19.7 nM; in series [4] it was 52.9 nM; in series [5], 15.4 nM; in [6], 59.1 nM. In addition, the values for the Ki in series [7] and in [8] were 2.6 nM and 644 nM, respectively.
`CCOP(=O)(Oc1ccc(S(N)(=O)=O)cc1)c1ccccc1` (racemic): the Ki in series [1] worked out at 40.1 nM; in [2], 398 nM; in [3] it was 22.4 nM; in series [4], 36.6 nM; in [5], 38.2 nM; in [6], 143 nM. In addition, the Ki in [7] came to 18.7 nM; in series [8] it was 425 nM.
As for `CCCCCCCCCCCCSP(=O)(Oc1ccc(S(N)(=O)=O)cc1)c1ccccc1` (racemic), the Ki worked out at 225 nM in series [1]; 8350 nM in series [2]; 47.8 nM in series [3]; 234 nM in [4]; 101 nM in [5]; 642 nM in [6]. Besides, the figures for the Ki in series [7] and in [8] were 51.2 nM and 4160 nM, respectively.
For `NS(=O)(=O)c1ccc(OP(=O)(Oc2ccccc2)c2ccccc2)cc1` (racemic), the Ki in series [1] amounted to 22.7 nM; in series [2], 971 nM; in series [3] it was 24.6 nM; in [4] it was 15.2 nM; in series [5] it was 31.4 nM; in [6], 470 nM. In addition, the Ki was found to be 13.2 nM in series [7] and 2620 nM in series [8].
With `CCSP(=O)(Oc1ccc(S(N)(=O)=O)cc1)c1ccccc1` (racemic), the Ki in [1] amounted to 96.7 nM; in series [2] it was 727 nM; in series [3], 34.1 nM; in series [4] it was 30.2 nM; in series [5] it was 41.5 nM; in [6], 94.3 nM. The Ki in series [7] worked out at 27 nM; in [8], 1390 nM.
For the compound `C#CCO[P@](=O)(Oc1ccc(S(N)(=O)=O)cc1)c1ccccc1`, the outcome in series [9] was Active. Further, the Ki in series [1] worked out at 19.2 nM; in [2], 564 nM; in series [3], 17.3 nM; in series [4], 0.78 nM; in series [5], 1.1 nM; in [6], 108 nM. In addition, the Ki in [8] turned out to be 746 nM.
In the case of `NP(=O)(Oc1ccc(S(N)(=O)=O)cc1)c1ccccc1` (racemic), the Ki in [1] stood at 12.6 nM; in series [2], 195 nM; in series [3] it was 15.4 nM; in [4], 17.9 nM; in [5], 18.9 nM; in series [6] it was 41.3 nM. Also, the Ki in series [7] was determined as 20.9 nM; in series [8], 292 nM.
For `COP(=O)(Oc1ccc(S(N)(=O)=O)cc1)c1ccccc1` (racemic), the Ki turned out to be 24.3 nM in [1]; 495 nM in series [2]; 47.2 nM in [3]; 11.4 nM in series [4]; 36 nM in series [5]; 51.7 nM in series [6]. Besides, the Ki in series [7] came out at 16.2 nM; in series [8] it was 259 nM.
On to `NS(=O)(=O)c1ccc(OP(=O)(c2ccccc2)N2CCOCC2)cc1` (racemic), for which the Ki in [1] is 27.4 nM; in [2], 318 nM; in series [3], 27.6 nM; in series [4], 7.9 nM; in [5], 30.5 nM; in series [6], 43.9 nM. Also, the Ki in series [7] came to 11.1 nM; in [8] it was 120 nM.
